# Only a selection was taken, and hits are over-represented in it overall.
# PTEN del growth = growth suppression of PTEN-null HCT116, primary screen, cell-based, CellTiter-Glo | HCT116 PTEN-null viability, 60 h; hits give low values | viability, % at 10 µM | 1.2% of 140,000 active | AID 827, 2007;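 active means viability at or below a set limit, 4 SD under the median of all tested compounds, cut at about 3.7% in these data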;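 further: PTEN knockout HCT116 line with beta catenin targeted HCT116 as companion control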
# HUVEC inhibit = inhibitors of HUVEC proliferation, primary screen, cell-based, 384-well; CellTiter-Glo luminescence, 72 h; hits give low values; viability, % at 10 µM (by protocol); 1.1% of 86,000 active; AID 648, 2007;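 active means viability at or below 30%; inactive means viability above 30%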;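 further: 100% = median luminescence of DMSO-only cell control wells on each plate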
# bCat KO growth = primary screen for growth suppressors in beta-catenin knockout HCT116 cells (colon tumor, human). 1.5% of 140,000 active. viability, % at 10 µM. HCT116 beta-catenin knockout viability, CellTiter-Glo, 60 h; hits give low values;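 active means viability at or under a set limit, the compound median less 4 SD, cut at about 6% in these data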;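 further: 0% = Hyamine 1622 control at 20 µM and 100% = untreated cell control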
# Lung fibro prol = antiproliferative effect on LL 47 fibroblasts – human, LL 47 cells, CellTiter-Glo luminescence, primary screen | AID 719, 2007 | LL 47 human lung fibroblast viability, ATP luminescence; hits give low values | 1.1% of 85,000 active | viability, % at 10 µM;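 active means viability at or below 50% in the single dose screen; inactive means viability above 50%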;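 further: compound exposure lasted 72 h before the ATP readout; 100% = median luminescence of untreated cell-only wells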
#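 Material: Human LL 47 lung fibroblast cells | Input: 1,150 cells/well | Buffer or medium: IMEM plus 15% FBS | Compound dosing: 0.1% DMSO in all compound wells | Times: Overnight cell rest, 72 h compound treatment at 37 °C | Signal: CellTiter-Glo luminescence measuring cellular ATP | Measure: % viability versus median cells-only luminescence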
# H69AR growth 86K = proliferation blockers of H69AR lung cancer cells, primary screen, cell-based, human, 86K library; viability, % at 10 µM; 6% of 85,000 active; H69AR lung tumor viability, ATP luminescence, 72 h; hits give low values; AID 598, 2007;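 active means viability at or below 40%; inactive means viability above 40%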;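 further: multidrug resistant small cell line overexpressing MRP-1 efflux transporter; 100% = mean luminescence of untreated control wells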
# PTK2B oligo ant = antagonists of Pyk2 self-association, primary screen, Q293 cells, FERM NanoBiT luminescence, HTS | Protein-tyrosine kinase 2-beta (Homo sapiens), Q14289 | hits give low values | z-score (the deposit names both 25 µM and 10 µM) | 0.83% of 99,000 active | AID 1347419, 2020;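 active means Z-score of -3 or lower, scaled per plate to the spread of control and sample wells; inactive means z-score above -3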;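 further: negative z-score means lost luminescence so less FERM oligomerization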
# * marks the source's active call; other numbers are inactive results; · = not tested or not shown.
SMILES,PTEN del growth,HUVEC inhibit,bCat KO growth,Lung fibro prol,H69AR growth 86K,PTK2B oligo ant
O=C(c1nnc(Cc2ccc(Cl)cc2)o1)N1CCc2ccccc2C1,0.6*,109,1.1*,106,105,·
O=C(COc1ccc(F)cc1)N(c1ccccn1)C1CCCCC1,87,·,85,·,·,1.3
CN(C)CCCn1c(SCC(=O)Nc2sc3c(c2C#N)CCCC3)nnc1-c1ccncc1,98,·,96,·,·,-0.62
COc1cc(OC)nc(-n2ncc(Br)c(Br)c2=O)n1,1.4*,·,1.6*,·,·,·
COc1ccc(-c2cc(N)n(S(=O)(=O)c3c(F)c(F)c(F)c(F)c3F)n2)cc1OC,2.1*,2.2*,5.7*,2.6*,1.4*,-1.6
CC(C)CNc1nnnc2c1sc1nc(N3CCOCC3)c3c(c12)CC(C)(C)SC3,41,·,45,·,·,-2.7
COc1cc(C(=O)N2CCC(c3nc(-c4cccnc4)no3)CC2)cc(OC)c1OC,94,96,94,95,83,-0.37
Cc1cc2oc(=O)cc(CSc3nc(N)cc(N)n3)c2cc1C,104,·,106,·,·,-0.9
Cc1nn(CC(O)CN2c3ccccc3Sc3ccccc32)c(C)c1Br (stereo not given),52,59,65,88,27*,0.35
COc1cc2c(cc1OC)C1(Nc3c-2c(Cc2ccccc2)nn3-c2ccccc2)C(=O)Nc2ccccc21 (stereo not given),87,53,96,85,26*,-2.5
Cc1[nH][nH]c(=O)c1C(c1ccc(-c2ccc(Cl)cc2Cl)o1)c1c(C)[nH][nH]c1=O,89,·,93,·,·,·
O=C1c2cccc(OCC(=O)N3CCCc4ccccc43)c2CCN1Cc1ccc(Br)cc1,4,·,8,·,·,·
CC1=CC(C)(C)Nc2ccc(OC(=O)CN3C(=O)CCC3=O)cc21,1.5*,·,1.0*,·,·,-0.09
Cc1ccc(C)c(S(=O)(=O)NC(CCC(N)=O)C(=O)O)c1 (stereo not given),·,87,·,106,93,0.18
C=CCn1c(SCC(=O)Nc2sccc2C(N)=O)nc2sc(CC)cc2c1=O,75,73,71,86,40*,-3.5*
COC(=O)c1ccc2nc(C)c(C)nc2c1,95,·,98,·,·,0.26
CCCn1nc([N+](=O)[O-])c(C(C#N)c2nc3ccccc3o2)c(Cl)c1=O (stereo not given),77,·,75,·,·,·
c1ccc(Cn2ncc3c(NCc4ccco4)ncnc32)cc1,79,70,79,81,53,0.24
CN(C)c1ncc(C2=C(Cl)C(=O)C(N3CCCC3)=C(Cl)C2=O)s1,1.6*,23*,1.4*,69,89,-0.06
CCOc1ccc(OCC)c(NC(=O)CSc2nc3cccnc3n2C)c1,70,·,74,·,·,·
Cc1ccc(CNC(=O)Cc2ccc(-n3cccc3)cc2)cc1,29,·,30,·,·,·
Cc1ccc2c(c1)c1c(n2CC(O)Cn2c(C)nc3ccccc32)/C(=N\O)CCC1 (stereo not given),34,3.4*,39,94,2.7*,-0.01
COC(=O)COc1ccc(/C=N/NC(=O)c2ccc(N(Cc3ccccc3)S(C)(=O)=O)cc2)cc1,93,·,90,·,·,·
Cc1nnc(SCCn2c(N3CC(C)CC(C)C3)nc3c2c(=O)[nH]c(=O)n3C)s1 (stereo not given),90,89,95,102,90,1.3
COc1ccc(C(=O)Cn2c(C(=O)/C=C/c3ccccc3)nc3ccccc32)cc1,3.7*,·,2.4*,·,·,-1.9
SMILES,PTEN del growth,HUVEC inhibit,bCat KO growth,Lung fibro prol,H69AR growth 86K,PTK2B oligo ant
O=C(N/N=C/c1ccco1)c1cc(-c2ccc3ccccc3c2)n[nH]1,27,3.7*,48,76,1.8*,-0.25
O=[N+]([O-])/C=C/c1cn(Cc2ccccc2)c2ccccc12,1.1*,·,1.6*,·,·,-0.49
Cc1cccc(N(CC(O)CON=C2c3ccccc3-c3ccccc32)S(C)(=O)=O)c1 (stereo not given),17,60,37,104,46,-1.9
COc1cc(NC(=O)COc2ccc(Cl)cc2)ccc1-c1cc2ccccc2oc1=O,50,·,56,·,·,·
Brc1ccccc1-c1nnc(COc2cccc3cccnc23)o1,68,108,58,100,32*,0.29
Cc1sc2c(=O)n3c(nc2c1C(=O)NCCCN1CCOCC1)CCCCC3,1.5*,104,107,101,81,0.72
COc1ccc(CNC(=O)CCSc2nc(-c3ccc4c(c3)OCO4)cc(C(F)(F)F)n2)cc1,61,64,71,97,33*,-0.4
CCCCCC(=O)N/N=C/c1ccc([N+](=O)[O-])o1,47,·,26,·,·,-0.62
CCCN1C(=O)/C(=C/c2c(NCCCOC(C)C)nc3c(C)cccn3c2=O)SC1=S,79,51,83,91,67,-0.5
COc1ccc2[nH]c3nc(SCc4nnc(-c5ccc(C)cc5)o4)nnc3c2c1,52,54,64,68,18*,-0.14
Cc1ccc2sc(NNC(=O)c3cc(-c4cccs4)nc4ccccc34)nc2c1C,4,·,4.8*,·,·,·
COCCOC(=O)c1[nH]c2c(c1C)C(=O)CC(c1ccccc1)C2 (stereo not given),20,43,17,56,39*,0.62
CCCS(=O)(=O)c1c(S(=O)(=O)CCC)c2cc(CC)ccn2c1C(=O)OC,81,103,84,91,24*,-1.5
CCOC(=O)c1nn(-c2ccccc2C)c2nc(-c3ccc(Cl)cc3)c(C#N)c(=O)n12,2.1*,·,1.7*,·,·,1.2
CN=C(NC1CCCCC1)c1ccc(Cl)cc1,97,·,92,·,·,·
Cc1sc2nc(C3CC3)nc(NCCNS(=O)(=O)c3ccccc3)c2c1C,83,79,87,91,22*,-0.74
Clc1ccc(N2CCN(c3ncnc4c3oc3ccccc34)CC2)cc1,·,27*,·,117,65,0.34
CCCCCCc1cc2cc(C(N)=O)c(=N)oc2cc1O,58,68,84,101,2.0*,·
Cc1ccc(-c2nnn(CC(=O)N(c3ccc(F)cc3)C(C(=O)NC3CCCC3)c3ccco3)n2)o1 (stereo not given),101,84,96,109,96,-0.01
CC(C)(C)c1nn(-c2ccccc2)c2[nH]c(=O)c(CNCc3ccc4c(c3)OCO4)cc12,11,4.6*,13,63,1.1*,-0.36
Cc1nc(NCc2ccco2)c2c3c(sc2n1)CCC3,60,21*,59,62,47,-0.05
C=CCn1c(NC(=O)c2ccccc2)c(C#N)c2nc3ccccc3nc21,·,55,·,101,97,·
